From ChEMBL document CHEMBL2034884, “Synthesis, in vitro and in silico screening of ethyl 2-(6-substituted benzo[d]thiazol-2-ylamino)-2-oxoacetates as protein-tyrosine phosphatase 1B inhibitors” (Eur J Med Chem, 2012) come the findings set out here.

pIC50, pKi: −log10 of the molar value. The source made the active and inactive calls. The calls are words filed in the database; no cut-off is given here. Where only a bound is given, the exact number is not on record here.

The test system of assay [1] is Rattus norvegicus. Kind of assay: Hypoglycemic activity in glucose-fed normoglycemic Wistar rat assessed as decrease in rise of blood glucose at 4 mg/kg, po single dose measured up to 4 hrs post dose by oral glucose tolerance test. The class given is functional, organism-based. Further details: dose 4 mg/kg. A digest of the protocol: (§1)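 Male Wistar rats (200–250 g), fasted 18 h, n = 5 per group. Test agents were given orally as suspensions at the listed doses, with vehicle controls. A 2 g/kg glucose load was given by the same route 10 min later. Tail-tip blood was sampled at 0, 0.5, 1, 2, 3 and 4 h. Glucose was read by the glucose oxidase glucometer method.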

The target of assay [2] is T1, Tyrosine-protein phosphatase non-receptor type 1 (Homo sapiens) (UniProt P18031).
T1 sequence (whole entry): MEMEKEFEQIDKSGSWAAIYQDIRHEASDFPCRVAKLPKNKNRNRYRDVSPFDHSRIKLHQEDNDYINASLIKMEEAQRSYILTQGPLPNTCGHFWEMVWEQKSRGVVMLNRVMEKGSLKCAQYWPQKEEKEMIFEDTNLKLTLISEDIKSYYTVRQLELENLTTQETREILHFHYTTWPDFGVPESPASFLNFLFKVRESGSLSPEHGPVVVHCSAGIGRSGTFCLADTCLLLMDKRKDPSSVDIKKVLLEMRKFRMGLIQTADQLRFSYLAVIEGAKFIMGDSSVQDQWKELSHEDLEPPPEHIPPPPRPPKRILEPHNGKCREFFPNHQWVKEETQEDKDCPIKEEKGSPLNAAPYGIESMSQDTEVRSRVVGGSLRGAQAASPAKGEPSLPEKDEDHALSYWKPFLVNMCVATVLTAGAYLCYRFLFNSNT
Kind of assay: Reversible inhibition of human recombinant GST-tagged PTP1B expressed in Escherichia coli TB1 cells using p-NPP as substrate at 100 uM after 1 hr at 37 degC. In short, it runs like this: (§2)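 The enzyme, cleaved from GST, was preincubated for 1 h at 4 °C or 37 °C with 100 μM compound or a DMSO control. It was then diluted 400-fold into assay solution, and residual activity was measured at 37 °C with 5 mM p-NPP final, read at 400 nm. Triplicates, mean ± S.E.M.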

Assay [3] addresses T2, Tyrosine-protein phosphatase non-receptor type 1 (Homo sapiens, UniProt P18031).
T2 sequence (P18031 whole entry): T1 sequence (whole entry)
Kind of assay: Inhibition of human recombinant GST-tagged PTP1B expressed in Escherichia coli TB1 cells using p-NPP as substrate.

Assay [4] has as its target T2, Tyrosine-protein phosphatase non-receptor type 1. Kind of assay: Mixed-type inhibition of human recombinant GST-tagged PTP1B expressed in Escherichia coli TB1 cells using p-NPP as substrate by double reciprocal plot analysis. In short, it runs like this:
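Thrombin-cleaved, gel-filtered PTP-1B in pH 7.0 β,β-dimethylglutarate/EDTA/DTT buffer at 37 °C. Initial p-NPP hydrolysis rates were measured at eight substrate concentrations (0.5–40 mM) with increasing inhibitor concentrations. p-Nitrophenol was read at 400 nm, and Km/Vmax changes were analysed by double reciprocal plots.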

In assay [5] the test system is Rattus norvegicus. Kind of assay: Hypoglycemic activity in glucose fed normoglycemic Wistar rat assessed as decrease in rise of blood glucose at 100 mg/kg, po single dose measured up to 4 hrs post dose by oral glucose tolerance test. The assay is classed as functional. On the set-up: scale not given: the % may be the effect or the level left. A digest of the protocol: as §1

Assay [6] concerns the target T1, Tyrosine-protein phosphatase non-receptor type 1 (Homo sapiens). The experiment in a line: Slow binding inhibition of human recombinant GST-tagged PTP1B expressed in Escherichia coli TB1 cells using p-NPP as substrate. A digest of the protocol: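 p-Nitrophenol release from p-NPP by PTP-1B was followed over time at 400 nm at several inhibitor concentrations, at 37 °C, pH 7.0. Progress curves were examined for linearity, with and without 30 min enzyme–inhibitor preincubation before the assay.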

For assay [7] the target is unchanged. Kind of assay: Reversible inhibition of human recombinant GST-tagged PTP1B expressed in Escherichia coli TB1 cells using p-NPP as substrate at 100 uM after 1 hr at 4 degC. In short, it runs like this:
as §2

Assay [8] relates to Rattus norvegicus. The experiment in a line: Hypoglycemic activity in normoglycemic Wistar rat at 100 mg/kg, po administered as single dose measured up to 3 hrs post dose. The class given is functional. In short, it runs like this: (§3)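 Male Wistar rats (200–250 g), n = 5 per group, given a single oral/intragastric dose suspended in 5% Tween 80. Vehicle controls received 5% Tween 80. Caudal-vein blood was taken at 0, 1, 3, 5 and 7 h and glucose read with a glucose oxidase glucometer. Results are % glycemia change versus 0 h, mean ± S.E.M., ANOVA p < 0.05.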

The target of assay [9] is T1, Tyrosine-protein phosphatase non-receptor type 1 (Homo sapiens). Kind of assay: Inhibition of human recombinant GST-tagged PTP1B expressed in Escherichia coli TB1 cells using p-NPP as substrate at 40 uM. In short, it runs like this: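 PTP-1B was cleaved from GST with thrombin and gel-filtered. Assay: 0.075 M β,β-dimethylglutarate buffer pH 7.0 with 1 mM EDTA and 1 mM DTT, 2.5 mM p-NPP, compound 40 μM final, DMSO control, 37 °C, 0.16 μg enzyme per 1 mL assay. Stopped with KOH; p-nitrophenol read at 400 nm. Residual activity is % of control, four assays, mean ± S.E.M.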

For assay [10], the system named is Rattus norvegicus. The experiment in a line: Hypoglycemic activity in normoglycemic Wistar rat at 10 mg/kg, po administered as single dose measured up to 3 hrs post dose. The assay is classed as functional, organism-based. On the set-up: dose 10 mg/kg. A digest of the protocol: as §3
Assay [11] deals with Rattus norvegicus. The experiment in a line: Hypoglycemic activity in glucose-fed normoglycemic Wistar rat assessed as decrease in rise of blood glucose at 5 to 10 mg/kg, po single dose measured up to 4 hrs post dose by oral glucose tolerance test. The class given is functional, organism-based. In short, it runs like this:
as §1

The test system of assay [12] is Rattus norvegicus. Kind of assay: Hypoglycemic activity in normoglycemic Wistar rat at 100 mg/kg, po administered as single dose measured up to 5 hrs post dose. The class given is functional. A digest of the protocol: as §3

For the compound `CCOc1cc(CC(=O)N[C@@H](CC(C)C)c2ccccc2N2CCCCC2)ccc1C(=O)O`, the outcome with Rattus norvegicus [1] was Active.

By pIC50 is commonly meant the IC50 on a negative log10 scale, so that one unit is a factor of ten. As a reminder, the pKi is −log10 of the Ki, conventionally taken in molar units. `CCOC(=O)C(=O)Nc1nc2ccc(Cl)cc2s1`: the inhibition entry in assay [2] and in assay [7] was “Active” each time. Further, the pIC50 in assay [3] is 5.00. The pKi in [4] was 5.10. The figures for the Activity in the assay on Rattus norvegicus [5] and with Rattus norvegicus [8] were more than 20% and 30%, respectively. Besides, the inhibition entry in assay [6] is “inactive”.

`CCOC(=O)C(=O)Nc1nc2ccc(F)cc2s1`: the inhibition result in assay [2] and in [7] was “Active” throughout. Besides, in assay [3], the pIC50 is 5.06. In addition, in [4], the negative logarithm of the Ki (pKi) is 5.10. Further, the inhibition result in assay [6] was “inactive”.

`CCOC(=O)C(=O)Nc1nc2ccc([N+](=O)[O-])cc2s1`: the inhibition entry in [9] was “inactive”.

On to `COc1ccc(Cl)cc1C(=O)NCCc1ccc(S(=O)(=O)NC(=O)NC2CCCCC2)cc1`, for which the outcome with Rattus norvegicus [10] and with Rattus norvegicus [11] was Active.

Consider `CCOC(=O)C(=O)Nc1nc2ccc(OCC)cc2s1`, for which, in assay [9], the inhibition entry was “inactive”.

As for `CCOC(=O)C(=O)Nc1nc2ccc(S(C)(=O)=O)cc2s1`, the inhibition result in assay [9] was “inactive”.

For the compound `CCOC(=O)C(=O)Nc1nc2ccc(N)cc2s1`, the inhibition result in assay [9] was “inactive”.

Turning to `CCOC(=O)C(=O)Nc1nc2ccc(C)cc2s1`, the inhibition result in [2] and in assay [7] was “Active” each time. In addition, the pIC50 in assay [3] is 4.96. Further, in [4], the pKi is 5.21. For the same compound, the values for the Activity in the assay with Rattus norvegicus [5] and with Rattus norvegicus [12] were more than 20% and 26%, respectively. Moreover, the inhibition result in assay [6] was “inactive”.

Take `CCOC(=O)C(=O)Nc1nc2ccccc2s1`: in [9], the inhibition entry is “inactive”.

Regarding `CCOC(=O)C(=O)Nc1nc2ccc(OC)cc2s1`, in assay [9], the inhibition entry was “inactive”.
